Active and inactive are the calls of the source. The rule behind the calls is not given here.
Tests used:
Casein kinase II = Casein kinase II (Homo sapiens, UniProt P19784+P67870+P68400); test: Inhibition of human recombinant CK2a1/CK2b holoenzyme expressed in Escherichia coli BL21(DE3) pre-incubated for 10 mins before substrate addition by capillary electrophoresis based assay
ABCG2 [1] = molecular target: T1, ABCG2 (Homo sapiens, UniProt Q9UNQ0); test: Inhibition of ABCG2 (unknown origin) expressed in HEK293 cells assessed as reduction in mitoxantrone efflux at 10 uM after 30 mins by FACS method; format: cell-based; details: HEK293 cells expressing ABCG2, probe mitoxantrone
T1 sequence (Q9UNQ0 whole entry): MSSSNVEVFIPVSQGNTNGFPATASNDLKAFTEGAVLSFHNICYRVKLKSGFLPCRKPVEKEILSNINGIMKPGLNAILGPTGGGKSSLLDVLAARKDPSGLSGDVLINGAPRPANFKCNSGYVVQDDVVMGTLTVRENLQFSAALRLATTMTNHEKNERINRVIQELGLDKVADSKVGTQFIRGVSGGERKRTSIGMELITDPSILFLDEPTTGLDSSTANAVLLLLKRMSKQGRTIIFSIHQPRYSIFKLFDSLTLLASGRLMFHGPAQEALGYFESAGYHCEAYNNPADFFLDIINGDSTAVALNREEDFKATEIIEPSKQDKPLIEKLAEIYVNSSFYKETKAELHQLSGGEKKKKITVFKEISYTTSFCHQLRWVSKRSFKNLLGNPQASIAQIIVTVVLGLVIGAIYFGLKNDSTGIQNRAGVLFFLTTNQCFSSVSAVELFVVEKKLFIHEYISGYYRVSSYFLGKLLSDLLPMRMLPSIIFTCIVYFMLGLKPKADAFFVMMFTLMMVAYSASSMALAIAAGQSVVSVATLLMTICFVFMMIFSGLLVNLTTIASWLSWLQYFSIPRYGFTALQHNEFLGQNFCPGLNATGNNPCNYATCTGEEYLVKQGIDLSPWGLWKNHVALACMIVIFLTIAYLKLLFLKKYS
Procedure, shortened: (§1)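 HEK293 cells stably transfected with ABCG2 (kept in 0.75 mg/mL G418) were seeded at 1.0 × 10^5/well and grown 72 h. They were then exposed to 5 μM mitoxantrone for 30 min at 37 °C with or without compound, washed and trypsinized. Intracellular fluorescence was read by flow cytometry (FL4, ≥10,000 events).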

[2] = molecular target: T2, Broad substrate specificity ATP-binding cassette transporter ABCG2 (Homo sapiens, UniProt Q9UNQ0); test: Inhibition of ABCG2 (unknown origin) expressed in HEK293 cells assessed as reduction in mitoxantrone efflux after 30 mins by FACS method; format: cell-based; procedure, shortened: as §1
T2 sequence (Q9UNQ0 whole entry): T1 sequence (Q9UNQ0 whole entry)

[3] = Intrinsic cytotoxicity against HEK293 cells assessed as reduction in cell viability after 72 hrs by MTT assay; format: cell-based; details: human, read-out: IG50
Procedure, shortened: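 Wild-type HEK293 cells were seeded at 1 × 10^4/well, incubated overnight, then treated with compound (0–250 μM) for 72 h. MTT at 0.5 mg/mL was added for 4 h at 37 °C. Formazan was dissolved in DMSO/ethanol 1:1, and absorbance was read at 570 nm minus 690 nm to give IG50.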

ABCG2 [4] = test: Selectivity index, ratio of IC50 for intrinsic cytotoxicity against HEK293 cells to IC50 for ABCG2 (unknown origin) expressed in HEK293 cells; format: toxicity, cell-based; details: human, HEK293 cells expressing ABCG2, read-out: Selectivity Index
HEK293 = test: Selectivity index, ratio of IC50 for human recombinant CK2a1/CK2b holoenzyme expressed in Escherichia coli BL21(DE3) to IC50 for ABCG2 (unknown origin) expressed in HEK293 cells
MCF7 [5] = test: Inhibition of cell proliferation of human MCF7 cells assessed as DNA synthesis at 20 uM after 24 hrs by EdU-click assay; format: functional; set-up: scale not given: the % may be the effect or the level left
Procedure, shortened: (§2)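 MCF-7 cells were grown in RPMI 1640 GlutaMax plus 10% FCS, seeded 5.0 × 10^4/well and incubated overnight. They were then exposed to inhibitor at 20 or 100 μM for 24 or 48 h (37 °C, 5% CO2), with 1% DMSO as control. EdU was incorporated and click-coupled to TAMRA azide, with Hoechst counterstain. Microscope counts gave TAMRA-positive nuclei as a percentage of total nuclei. Values are the mean (±SD) of four assays.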

MCF7 [6] = test: Inhibition of cell proliferation of human MCF7 cells assessed as DNA synthesis at 20 uM after 48 hrs by EdU-click assay; format: functional; set-up: scale not given: the % may be the effect or the level left; procedure, shortened: as §2
MCF7 [7] = test: Inhibition of cell proliferation of human MCF7 cells assessed as DNA synthesis at 100 uM after 24 hrs by EdU-click assay; format: functional, cell-based; procedure, shortened: as §2
MCF7 [8] = test: Induction of cell damage in human MCF7 cells at 20 to 100 uM after 24 hrs by Hoechst 33258 staining based fluorescence assay; format: functional
Procedure, shortened: (§3)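 MCF-7 cells in RPMI 1640 GlutaMax with 10% FCS, seeded 5.0 × 10^4 per well and left overnight. Medium was replaced with inhibitor at 20 or 100 μM, with 1% DMSO as control, for 24 h at 37 °C, 5% CO2. Nuclei were stained with Hoechst 33258 (3 μg/mL in methanol) for 30 min at room temperature in the dark and examined by fluorescence microscopy (DAPI filter) for nuclear morphology.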

MCF7 [9] = test: Induction of cell death in human MCF7 cells assessed as viable cell level at 20 to 100 uM after 24 hrs by Hoechst 33258 staining based fluorescence assay; format: functional
Procedure, shortened: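 MCF-7 cells grown in RPMI 1640 GlutaMax with 10% fetal calf serum, seeded at 5.0 × 10^4 cells/well and left overnight. Medium then replaced with fresh medium holding inhibitor at 20 or 100 μM, with 1% DMSO as control, for 24 h at 37 °C, 5% CO2. Nuclei stained with Hoechst 33258 (3 μg/mL in methanol, 30 min, room temperature, dark). Total cells counted and nuclear morphology examined by fluorescence microscopy.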

MCF7 [10] = test: Induction of apoptosis in human MCF7 cells assessed as reduction in nuclear size at 20 to 100 uM after 24 hrs by Hoechst 33258 staining based fluorescence assay; format: functional, cell-based
Procedure, shortened: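 MCF-7 cells grown in RPMI 1640 GlutaMax with 10% fetal calf serum, seeded 5.0 × 10^4 cells/well and incubated overnight. Medium then replaced with medium containing compound at 20 or 100 μM; 1% DMSO as control. Incubation 24 h at 37 °C, 5% CO2. Nuclei stained with Hoechst 33258 (3 μg/mL in methanol), 30 min at room temperature in the dark. Nuclear morphology examined by fluorescence microscopy.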

MCF7 [11] = test: Induction of apoptosis in human MCF7 cells assessed as chromatin condensation at 20 to 100 uM after 24 hrs by Hoechst 33258 staining based fluorescence assay; format: functional, cell-based; details: in the assay text read “100 uM” for “20 to 100 uM”; procedure, shortened: as §3

Chain of Casein kinase II (P67870 whole entry): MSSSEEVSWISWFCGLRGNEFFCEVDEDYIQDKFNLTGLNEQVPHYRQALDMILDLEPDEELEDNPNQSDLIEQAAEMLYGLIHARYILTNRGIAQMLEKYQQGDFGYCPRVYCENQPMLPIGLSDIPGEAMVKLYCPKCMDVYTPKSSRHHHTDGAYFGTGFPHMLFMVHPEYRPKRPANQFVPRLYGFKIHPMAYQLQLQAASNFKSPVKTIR
Chain of Casein kinase II (P68400 whole entry): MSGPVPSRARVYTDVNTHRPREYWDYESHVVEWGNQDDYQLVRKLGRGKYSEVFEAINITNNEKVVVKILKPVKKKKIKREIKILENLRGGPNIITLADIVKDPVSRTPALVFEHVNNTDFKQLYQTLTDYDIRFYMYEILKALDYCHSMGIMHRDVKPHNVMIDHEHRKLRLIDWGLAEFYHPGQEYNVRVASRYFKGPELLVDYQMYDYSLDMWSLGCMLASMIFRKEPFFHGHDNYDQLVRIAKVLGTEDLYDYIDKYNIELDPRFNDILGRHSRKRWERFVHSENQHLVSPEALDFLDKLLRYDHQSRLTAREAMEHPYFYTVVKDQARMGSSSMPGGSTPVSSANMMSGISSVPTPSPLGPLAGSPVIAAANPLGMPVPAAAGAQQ
Chain of Casein kinase II (P19784 whole entry): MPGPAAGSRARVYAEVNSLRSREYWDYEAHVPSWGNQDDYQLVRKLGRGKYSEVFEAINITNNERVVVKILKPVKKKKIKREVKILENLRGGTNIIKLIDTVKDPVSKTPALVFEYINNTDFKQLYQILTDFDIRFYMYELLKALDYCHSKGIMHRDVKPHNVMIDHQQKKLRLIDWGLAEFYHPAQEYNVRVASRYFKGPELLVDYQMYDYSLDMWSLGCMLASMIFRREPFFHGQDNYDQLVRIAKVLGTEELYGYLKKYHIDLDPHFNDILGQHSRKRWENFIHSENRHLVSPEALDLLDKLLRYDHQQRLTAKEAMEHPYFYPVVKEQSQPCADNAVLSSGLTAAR

SMILES	IC50 (Casein kinase II)	inhibition at 0.5 h, 10 µM (ABCG2 [1])	IC50 [2]	CC50 at 72 h [3]	selectivity ratio (ABCG2 [4])	Ratio IC50 (HEK293)	other results
O=C1CC(c2ccccc2)Cc2c1c1c(n2CCc2ccccc2)-c2ccccc2C1=O (stereo unspecified)	15 µM	83%	0.49 µM	20.1 µM	41	30	
O=C1CCCc2c1c1c(n2CCCc2ccccc2)-c2ccccc2C1=O	6 µM	83%	0.79 µM	> 100 µM	> 127	8	
O=C1c2c(O)ccc(O)c2C(=O)c2c(NCCNCCO)ccc(NCCNCCO)c21 [MITOXANTRONE]				0.009 µM			
O=C1CCCc2c1c1c(n2Cc2ccccc2)-c2ccccc2C1=O	15 µM	18%	30 µM			0.5	
CC(C)=CCOc1cccc2c1-c1c(c3c(n1C(C)C)CCCC3=O)C2=O		60%	1.6 µM	31 µM			Activity (MCF7 [5]): 14%; Activity (MCF7 [6]): 1.3%; inhibition (MCF7 [7]): Active; Activity (MCF7 [8]): Active; Activity (MCF7 [9]): 10%; Activity (MCF7 [10]): Active; Activity (MCF7 [11]): Active
COc1ccc2[nH]cc(CCNC(=O)c3cc(=O)c4c(OCc5ccc(Br)cc5)cccc4o3)c2c1		98%	0.13 µM	96 µM			
O=C1CCCc2c1c1c(n2CCc2ccccc2)-c2ccccc2C1=O	7 µM	100%	0.43 µM	30.7 µM	71	16	
O=C1CC(c2ccccc2)Cc2c1c1c(n2Cc2ccccc2)-c2ccccc2C1=O (stereo unspecified)	55 µM	68%	0.96 µM	16.9 µM	18		
COc1ccc2c3c([nH]c2c1)[C@H](CC(C)C)N1C(=O)[C@H](CCC(=O)OC(C)(C)C)NC(=O)[C@@H]1C3				32 µM			
CCc1c2c(nc3ccc(O)cc13)-c1cc3c(c(=O)n1C2)COC(=O)[C@]3(O)CC [7-ETHYL-10-HYDROXYCAMPTOTHECIN]				0.005 µM			
CC1CC(=O)c2c3c(n(Cc4ccccc4)c2C1)-c1ccccc1C3=O (stereo unspecified)	35 µM	33%	15 µM			2	
CC(C)n1c2c(c3c1-c1ccccc1C3=O)C(=O)CCC2		15%	35 µM				
CC1CC(=O)c2c3c(n(C(C)C)c2C1)-c1ccccc1C3=O (stereo unspecified)		65%	4.1 µM				
CC1CCc2c(c3c(n2C(C)C)-c2ccccc2C3=O)C1=O (stereo unspecified)		40%	20 µM				
COc1ccc(CCn2c3c(c4c2-c2ccccc2C4=O)C(=O)CCC3)cc1		131%	0.7 µM	68.5 µM		6	
CC(C)n1c2c(c3c1-c1ccccc1C3=O)C(=O)C(Cc1ccccc1)(Cc1ccccc1)CC2	11 µM	90%	0.61 µM	6 µM	10	18	
CC1CC(=O)c2c3c(n(CCc4ccccc4)c2C1)-c1ccccc1C3=O (stereo unspecified)		100%	0.23 µM	> 100 µM		11	
CC(C)=CCOc1cccc2c1C(=O)c1c3c(n(C(C)C)c1-2)CCCC3=O		74%	3 µM				
COc1ccccc1CCn1c2c(c3c1-c1ccccc1C3=O)C(=O)CCC2	1.4 µM	106%	0.21 µM	27.2 µM	130	7	
COc1cccc(CCn2c3c(c4c2-c2ccccc2C4=O)C(=O)CCC3)c1	5.1 µM	78%	0.31 µM	12.7 µM	41	16	

Source: ChEMBL document CHEMBL3352248, “Converting potent indeno[1,2-b]indole inhibitors of protein kinase CK2 into selective inhibitors of the breast cancer resistance protein ABCG2” (J Med Chem, 2015)
